Measurements gathered from unrelated publications.
Protocols differ between the studies behind these lines.
Target: Phosphatidylinositol 4-kinase beta (PI4KB, Homo sapiens, UniProt Q9UBF8)

O=C(NCCCN1CCOCC1)c1ccc(Nc2ncc(Cl)c(-c3ccc(Cl)s3)n2)cc1
remaining binding (binding, competition with immobilised ligand; 1 µM): 100%

c1cnn2ncc(-c3ccnc(N4CCC45COC5)n3)c2c1
remaining binding (binding; 1 µM): 12%

Nc1ncc2c(n1)-c1c([nH]c3ccc(C#CC4CC4)cc13)CCCC2
remaining binding (binding, competition with immobilised ligand; 1 µM): 100%

C=CC(=O)N1CCC(C(=O)NCC(=O)N2CCN(c3nc(-c4cnc(N)nc4C(F)F)nc(N4CCOCC4)n3)CC2)CC1
remaining binding (binding, competition with immobilised ligand; 1 µM): 100%

COc1cnc(Nc2cccc(S(N)(=O)=O)c2)nc1N1CCN(c2ccccc2)CC1
remaining binding (binding, competition with immobilised ligand; 1 µM): 53%

CN(CCCC(F)(F)F)c1nccc(-c2cnn3ncccc23)n1
remaining binding (binding; 1 µM): 100%

CC(=O)C1=C(C)N(c2cccc(C(F)(F)F)c2)C(=O)N[C@@H]1c1ccc(C#N)nc1
remaining binding (cell-free assay, competition with immobilised ligand; 1 µM): 100%

CN(C)c1nccc(-c2cnc3ncccn23)n1
remaining binding (binding; 1 µM): 79%

O=C(Nc1c[nH]nc1C(=O)NC1CCNCC1)c1cc(F)cc(F)c1
remaining binding (binding, competition with immobilised ligand; 1 µM): 100%

FC(F)(F)Oc1cccc(-c2cnc3ccc(-c4ccncc4)nn23)c1
remaining binding (binding, competition with immobilised ligand; 5 µM): 0.05%

Cc1cnn2ncc(-c3ccnc(N(C)C)n3)c2c1
remaining binding (binding; 1 µM): 56%

CNC(=O)[C@@H]1CC[C@@H](n2c(-c3ccc4cnccc4c3)nc3ccc(C(=O)NCc4cccc(C(N)=O)c4)cc32)C1
remaining binding (binding, competition with immobilised ligand; 1 µM): 96%

O=C(N1CCS(=O)(=O)CC1)N1C[C@H](c2ccc(OC(F)(F)F)cc2)C[C@H](c2nc(C3CC3)no2)C1
remaining binding (cell-free assay, competition with immobilised ligand; 1 µM): 100%

C[C@@H]1CCN(c2nccc(-c3cnn4ncccc34)n2)C1
remaining binding (binding; 1 µM): 20%

CC(C)CC(=O)N1CCc2nc(-c3ccc(Br)cc3)nc(N(C)Cc3ccccc3)c2C1
remaining binding (cell-free assay, competition with immobilised ligand; 0.1 µM): 100%

Cc1cnc(Nc2ccc(C(=O)N3CCC(N4CCCC4)CC3)cc2)nc1-c1cc2ccccc2s1
remaining binding (binding, competition with immobilised ligand; 1 µM): 77%

c1ccc(N2CCN(Cc3nc4ccccc4[nH]3)CC2)nc1
remaining binding (cell-free assay, competition with immobilised ligand; 1 µM): 100%

N[C@@H]1CCN(c2nccc(-c3cnn4ncccc34)n2)C1
remaining binding (binding; 1 µM): 80%

CN(C)C(=O)Cn1cc(-c2nc([C@@](C)(c3ccc(-c4cnc(N)nc4)cc3)C3CC3)no2)cn1
remaining binding (cell-free assay, competition with immobilised ligand; 1 µM): 92%

c1cncc(-c2cccc(Nc3nccc(NC4CCCCC4)n3)c2)c1
remaining binding (binding, competition with immobilised ligand; 10 µM): 1.1%

Cc1c(C(=O)O)cc(-c2ccc(C3CCNCC3)cc2)c2ccc(-c3ccc(C(F)(F)F)cc3)cc12
remaining binding (cell-free assay, competition with immobilised ligand; 1 µM): 100%

O=C(c1ccc(Nc2ncc(Cl)c(-c3ccc(Cl)s3)n2)cc1)N1CCC(N2CCCC2)CC1
remaining binding (binding, competition with immobilised ligand; 1 µM): 100%
